# This is a sample that favours compounds with a hit; in the whole collection about 2.3% have one here.
# F508del corr: CFTR F508del correction in bronchial cells. actives 0.36% (n = 350,000). CFBE cells, YFP halide quenching; stimulated with forskolin plus potentiator P3; % fluorescence drop versus neutral controls. AID 720511. activity (quench increase), % at 7.58 µM;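 active means mean added fluorescence quench of at least 8% versus neutral control, with both replicates also reaching 8%; inconclusive means only one of the mean or replicate conditions met; inactive means mean below 8% and not both replicates reaching 8%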;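 further: cells transiently co-express mutant CFTR-F508del with the halide-sensitive YFP; corrector assay measuring rescue of mutant channel to the surface after 24 h compound exposure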
# PAX8 reporter: inhibitors of PAX8 transcriptional activity in RMG-I cells | RMG-I TPO-luciferase reporter, SteadyGlo, 24 h | inhibition, % at 12.6 µM | actives 1.2% (n = 360,000);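 active means mean replicate inhibition at least 60% with every replicate also reaching 60%; inconclusive means only one of the two criteria is met; inactive means mean below 60% and not all replicates reaching 60%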;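 further: luciferase light reporting Pax8 driven TPO promoter activity; plate controls were median of neutral control wells for no effect and mitoxantrone controls for full effect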
# FN deposit inh: fibronectin deposition inhibition. actives 0.086% (n = 350,000). inhibition, % at 12.6 µM. AH1F fibroblasts, Alexa488-fibronectin deposition fluorescence, overnight. AID 743247;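 active means mean inhibition across replicates of 30% or more, regardless of how many single replicates reach that level; inconclusive means mean under 30% yet at least half of replicates reach 30%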;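 further: positive control wells lacked labelled fibronectin entirely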
#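 Material – AH1F fibroblast monolayer, labelled fibronectin deposition · Reagent – labelled fibronectin 24 nM · Timing – 1 h adhesion, overnight exposure · Measured by – fluorescence at 485 nm excitation, 525 nm emission · Read-out – inhibition of fibronectin deposition signal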
# HIV Env fusion: inhibitors of HIV Env-mediated cell fusion | inhibition, % at 12.3 µM | actives 1.1% (n = 360,000) | HeLa-JRFL Env/CEM21 cell fusion, luciferase;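 active means mean replicate inhibition score of at least 50 and every replicate individually at or above 50; inconclusive means only one of the two criteria met; inactive means mean below 50 and not all replicates reaching 50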;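 further: 0% = plate neutral controls and 100% = maraviroc near 300 nM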
# EWS-Fli inh: blocks EWS/Fli oncoprotein-driven transcription; A673 NR0B1-luciferase reporter, viability-normalised; inhibition, % at 12.6 µM; actives 0.67% (n = 350,000);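 active means mean inhibition of at least 50% after viability correction, with every replicate also passing that limit; inconclusive means mean reaches 50% but only one of two replicates passes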;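 further: firefly luciferase signal divided by Alamar Blue viability fluorescence both relative to DMSO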
# PGC1a acetyl inh: lowers PGC1a acetylation signal in U2OS cells; inhibition, % at 15.6 µM; actives 0.17% (n = 350,000); AlphaScreen anti-acetyl-lysine; with virally co-expressed GCN5 acetyltransferase;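 active means every replicate shows inhibition of at least 40%; inconclusive means mean inhibition at least 40% but some replicate below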;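 further: 0% = neutral control wells and 100% = positive control wells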
# Numbers without * were called inactive; ? = inconclusive; . = no result given; [ ] = dose if it differs, or a comment.
SMILES,F508del corr,PAX8 reporter,FN deposit inh,HIV Env fusion,EWS-Fli inh,PGC1a acetyl inh
C[C@H](CO)N1C[C@H](C)[C@@H](CN(C)C(=O)Nc2ccccc2C(F)(F)F)OCc2ccccc2-c2ccccc2C1=O,.,.,-7.2,.,.,.
CO[C@H]1CN(C)C(=O)c2cc(NC(=O)NC(C)C)ccc2OC[C@H](C)N(C(=O)CC2CC2)C[C@H]1C,-0.2,.,-13.6,-7.3[16.7 µM],2.3,-4.7
CSCC(O)Cn1[nH]c(=O)c2cc(Cl)c(Cl)cc2c1=O (stereo not drawn),4.1,22.1,0.9,2.6,-1.0,83.7*
O=C(N[C@H]1CC[C@@H](CCn2cc(C3(O)CCCC3)nn2)O[C@H]1CO)c1ccccc1F,-2.0,8.7,2.4,13.2[16.7 µM],3.6,4.3
Cc1c(C(=O)N/N=C/c2c(O)ccc3ccccc23)nnn1-c1nonc1N,14.1*,32.6,0.5,43.5,16.1,.
COC(=O)[C@]12C[C@H](CC(=O)NCCc3ccccc3OC)C(=O)N(Cc3ccccc3)C1=C[C@H](C(C)(C)C)O[C@@H]2C,1.2,1.3,-8.5,20.3,7.9,.
CC[C@@]12C(=O)N(c3ccccc3)C(=O)N1[C@H](c1cccc(C)c1)[C@@H]1C(=O)N(Cc3ccccc3)C(=O)[C@@H]12,1.3,5.1,-1.2,88.4*,-3.5,2.8
CO[C@@H]1CN(C)C(=O)c2cc(NC(=O)C3CC3)ccc2OC[C@H](C)N(Cc2nccs2)C[C@H]1C,-1.0,-11.3,1.5,.,-2.9,4.1
COc1ccc(Nc2ccc3c(c2)=NC2(CCCCC2)[N+]=3[O-])cc1,.,75.2*,4.6,0.2,.,8.0
CCN(CC)CCNc1cc(C)nc2c1C(=O)C(=O)C=C2N1CCCCC1,2.0,73.1*,12.8,2.8,-17.2,30.8
O=C1[C@H]2[C@@H](c3ccc(F)cc3)N3C(=O)N(c4ccc(Br)cc4)C(=O)[C@@]3(Cc3ccc(Cl)cc3)[C@H]2C(=O)N1C1CCCCC1,0.7,41.3,-1.3,72.0*,1.9,1.6
N#C[C@H]1[C@H](c2ccc(C#CC3CCCCC3)cc2)[C@@H](CO)N1C(=O)Cc1ccccn1,-0.6,18.1,-3.8,-9.2[16.7 µM],3.6,-8.1
Brc1ccc(-c2csc(-c3c[nH]c4ccccc34)n2)cc1,.,.,.,.,.,2.0
COCCN(C(=O)COC(=O)/C=C/c1ccc(OC)c(OC)c1)c1c(N)n(Cc2ccccc2)c(=O)[nH]c1=O,2.4,-10.2,-15.4,-5.6,-7.2,0.0
CN(CC(=O)Nc1ccc(Cl)c(C(F)(F)F)c1)CC(=O)NC1CCCCC1,.,.,.,.,.,-5.5
CCCCNc1c2c3c(cccc3n(C)c1=O)C(=O)c1ccccc1-2,.,.,.,.,.,-5.0
COc1ccc(-c2ccc3c(c2)[C@H]2[C@H](CCN2S(=O)(=O)c2ccc(F)cc2)[C@H](CO)N3C)cc1,5.0,93.8*,5.6,.,4.7,11.1
COC(=O)[C@]12CCCCC=C1N(Cc1ccco1)C(=O)[C@H](CC(=O)NCc1ccc(OC)c(OC)c1)C2,2.6,0.6,-5.3,4.1,-1.9,.
O=C(N/N=C\c1c(O)ccc2ccccc12)c1ccc(O)cc1,-6.6,?,10.0,14.2,-12.6,2.4
O=C(C[C@@H]1C[C@H]2c3cc(NC(=O)Nc4ccc(F)cc4)ccc3O[C@H]2[C@H](CO)O1)NCC1CC1,0.3,15.8,-1.9,94.8*[16.7 µM],7.5,-0.1
Cc1ccccc1S(=O)(=O)N1CC[C@H]2[C@H](CO)Nc3ccc(-c4cccc(C#N)c4)cc3[C@H]21,2.8,-25.3,21.3,.,-11.9,18.8
C[C@@H]1CN([C@H](C)CO)C(=O)c2cc(NC(=O)NC3CCCCC3)ccc2O[C@@H](C)CCCCO[C@@H]1CN(C)S(=O)(=O)c1cn(C)cn1,0.6,12.2,.,-7.7[16.7 µM],-11.9,-8.4
Cc1ccc(-c2ccc([C@H]3[C@@H](CO)N4C(=O)CN(C(=O)c5ccncc5)C[C@@H]34)cc2)cc1,-4.0,-23.2,.,.,-22.2,-15.7
C[C@H](CO)N1C[C@H](C)[C@@H](CN(C)CC2CCCCC2)Oc2c(NC(=O)CCCCCC(=O)Nc3ccccc3N)cccc2C1=O,1.2,81.3*,6.1,.,.,-14.3
O=C(C[C@H]1CC[C@H]2[C@@H](COC[C@H](O)CN2Cc2ccc(Oc3ccccc3)cc2)O1)N1CCCCC1,1.0,8.8,0.2,.,10.4,0.8
SMILES,F508del corr,PAX8 reporter,FN deposit inh,HIV Env fusion,EWS-Fli inh,PGC1a acetyl inh
COc1ccc(CN2C[C@@H](O)COC[C@H]3O[C@@H](CC(=O)NCCN4CCCC4)CC[C@@H]32)cc1,2.7,-11.1,-0.9,-12.3[16.7 µM],-0.2,-10.5
C[C@@H]1CCCCO[C@H](CN(C)CC2CCCCC2)[C@H](C)CN([C@@H](C)CO)C(=O)c2cc(NC(=O)Nc3ccccc3)ccc2O1,-2.9,78.4*,0.5,10.1[16.7 µM],18.7,-2.8
Cc1ccc(S(=O)(=O)Nc2cccc3c2O[C@@H](CN(C)S(=O)(=O)c2cccs2)[C@H](C)CN([C@@H](C)CO)C3=O)cc1,3.5,-26.9,.,29.3[16.7 µM],-13.5,-0.3
COc1ccc(N=c2scc(-c3ccc(OC)cc3)n2CCO)cc1,.,-19.0,4.8,71.3*,.,5.0
COc1cc(/C=C2\CC/C(=C\c3cc(OC)c(OC)c(OC)c3)C2=O)cc(OC)c1OC,-1.7,4.8,.,36.7,9.3,.
Cc1c(Cl)cccc1NC(=O)C1CC(=O)N(C2CCCC2)C1 (stereo not drawn),13.1*,8.1,.,.,4.7,16.3
CCOC(=O)CCCCCC(=O)Nc1ccc2c(c1)CC(=O)N([C@H](C)CO)C[C@H](C)[C@H](CN(C)S(=O)(=O)c1ccc(OC)cc1)O2,-2.4,-13.1,2.0,95.7*,18.6,-2.1
O=C(O)CSCC(=O)Nc1cc(C(F)(F)F)ccc1Cl,.,.,-4.8,-21.0,.,-3.2
CN(Cc1cc(Cl)cc(Cl)c1)CC(C(=O)c1ccccc1)c1ccccc1 (stereo not drawn),-0.3,79.0*,-0.3,1.8,6.1,17.0
OC(CNc1ccnc2cc(Cl)ccc12)CNC1CCCCC1 (stereo not drawn),.,28.8,4.8,2.2,24.4,-15.1

# Screening data (PubChem BioAssay)
